Measurements from different studies.
Protocols differ between the studies behind these lines.
Cell line: DU-145
Read-out: cell growth or viability

| Structure (SMILES) | assay | setting | IC50 [µM] |
| --- | --- | --- | --- |
| O=c1ccn(Cc2cn(-c3c4ccccc4nc4ccccc34)nn2)c(=O)[nH]1 | MTT |  | 59.3 |
| Cc1ccc2c(c1)c(C(c1ccc(/C=C/C(=O)O)s1)c1cn(C(C)C)c3ccc(C)cc13)cn2C(C)C | MTT | 48 h | > 100 |
| C[C@H]1O[C@@H](n2cc(F)c(=O)[nH]c2=O)[C@H](O)[C@@H]1O | CCK-8 | 48 h | > 50 |
| COc1cccc2c1C(=O)c1c(O)c3c(c(O)c1C2=O)C[C@@](O)(C(=O)CO)C[C@@H]3O[C@H]1C[C@H](N)[C@H](O)[C@H](C)O1 | resazurin | 72 h | 0.095 |
| FC(F)(F)c1ccc(C(c2c[nH]c3ccccc23)c2c[nH]c3ccccc23)cc1 | MTT | 48 h | 47 |
| Cc1ccc(S(=O)(=O)N(C)CC(=O)N(Cc2ccc(C3CCCCC3)cc2)c2ccc(C(=O)O)c(O)c2)cc1 |  |  | 37.2 |
| C[C@@H]1C[C@@H](c2cccc(F)c2)c2c(cc3ccccn23)C(=O)O1 (racemic) | resazurin | 72 h | > 100 |
| COc1cccc2c1C(=O)c1c(O)c3c(c(O)c1C2=O)C[C@@](O)(C(=O)CO)C[C@@H]3O[C@H]1C[C@H](N)[C@H](O)[C@H](C)O1 | WST-1 | 72 h | 0.03 |
| Cn1cc(C(c2cccc(/C=C/C(=O)O)c2)c2cn(C)c3ccccc23)c2ccccc21 | MTT | 48 h | > 100 |
| C[C@@H]1C[C@H](c2ccccc2)c2c(cc3ccccn23)C(=O)O1 (racemic) | resazurin | 72 h | > 100 |
| COc1cc(Nc2nccc(-c3cnn4nc(OC)ccc34)n2)cc(C(F)(F)F)c1 | ATP luminescence |  | 0.38 |
| CC(C)C(=O)Nc1ccc([N+](=O)[O-])c(C(F)(F)F)c1 | CCK-8 | 48 h | > 50 |
| Cc1ccc2[nH]cc(C(c3ccc(/C=C/C(=O)O)s3)c3c[nH]c4ccc(C)cc34)c2c1 | MTT | 48 h | > 100 |
| COc1cc([C@@H]2C[C@@H](C)OC(=O)c3cc4ccccn4c32)cc(OC)c1OC (racemic) | resazurin | 72 h | > 100 |
| COC1=CC(=O)N(C(=O)[C@@H](CCC(Cl)(Cl)Cl)NC(=O)C(C)(C)C)[C@@H]1CCC(Cl)(Cl)Cl | resazurin | 72 h | 20 |
| Cn1cc(C(c2ccc(/C=C/C(=O)O)s2)c2cn(C)c3ccccc23)c2ccccc21 | MTT | 48 h | 46 |
| C[C@@H]1C[C@H](c2ccc(Br)cc2)c2c(cc3ccccn23)C(=O)O1 (racemic) | resazurin | 72 h | 34.4 |
| c1csc([I+]c2cccs2)c1 | trypan blue | 48 h | ~3.5 |
| O=C(O)/C=C/c1cccc(C(c2c[nH]c3ccccc23)c2c[nH]c3ccccc23)c1 | MTT | 48 h | > 100 |
| C[C@@H]1C[C@@H](c2cccc(Cl)c2)c2c(cc3ccccn23)C(=O)O1 (racemic) | resazurin | 72 h | > 100 |
| Cc1ccccc1-c1ccc(Cn2cccc(O)c2=S)cc1 | MTS |  | 13.6 |
| O=C(O)/C=C/c1ccc(C(c2c[nH]c3ccccc23)c2c[nH]c3ccccc23)s1 | MTT | 48 h | 90 |
